Experiments:
SUP-T1 [1] = assay: Induction of early apoptosis in human SupT1 cells at 25 uM after 24 hrs using annexin V-FITC staining by FACS; type: functional
In short: (§1)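 SupT1 cells treated for 24 h at different compound concentrations, then harvested and washed in PBS. Phosphatidylserine exposure was detected by Annexin V-FITC staining and flow cytometry. Brightly stained cells were counted as apoptotic.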

MCF7 = assay: Cytotoxicity against human MCF7 cells after 24 hrs by CellTiter-Blue assay; type: functional, cell-based; conditions: MCF7, 24 h
In short: (§2)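 MCF-7 or MDA-MB231 cells kept in DMEM with 10% FBS and penicillin-streptomycin. The cells were exposed for 24 h to serial dilutions of compound, diluted in medium at 37 °C from 50 mM DMSO stocks. Viability was read by resazurin-to-resorufin fluorescence at 560/590 nm ex/em and normalized to the no-drug control. Dose-response fits gave IC50s, averaged over three experiments ± SD.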

SUP-T1 [2] = assay: Induction of early apoptosis in human SupT1 cells after 24 hrs using annexin V-FITC staining by FACS; type: functional, cell-based; in short: as §1
MDA-MB-231 = assay: Cytotoxicity against human MDA-MB-231 cells after 24 hrs by CellTiter-Blue assay; type: functional, cell-based; conditions: MDA-MB-231, 24 h; in short: as §2
SK-BR-3 = assay: Cytotoxicity against human SKBR3 cells after 24 hrs by CellTiter-Blue assay; type: functional, cell-based; conditions: SK-BR-3, 24 h
In short: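 SKBR3 breast cancer cells grown in DMEM with 10% FBS and penicillin-streptomycin. The cells were treated for 24 h with serial compound dilutions made in 37 °C medium from 50 mM DMSO stocks. Resorufin fluorescence (560/590 nm ex/em) was expressed as percent of the untreated control. Curve fitting gave IC50s, with the mean of three repeats ± SD.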

SUP-T1 [3] = assay: Cytotoxicity against human SupT1 cells after 24 hrs by CellTiter-Blue assay; type: functional, cell-based
In short: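 SupT1 cells cultured in RPMI with 10% FBS and penicillin-streptomycin, then incubated 24 h with serially diluted compound from 50 mM DMSO stocks. CellTiter-Blue resazurin reduction was read at 560/590 nm and normalized to the no-drug control as percent viability. IC50s came from the fitted dose-response curve of each experiment and were averaged over three experiments ± SD.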

NHDF = assay: Cytotoxicity against NHDF after 24 hrs by CellTiter-Blue assay; type: cell-based; conditions: Homo sapiens
In short: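 Normal human dermal fibroblasts grown in fibroblast medium and treated for 24 h with serial compound dilutions. Viability was measured by resorufin fluorescence (560/590 nm ex/em) as percent of the no-drug control. IC50 was taken from the dose-response fit as a single determination.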

SUP-T1 [4] = assay: Induction of apoptosis in human SupT1 cells at 25 uM after 24 hrs using DiOC6 staining by FACS; type: functional
In short: (§3)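 SupT1 cells exposed to varying compound concentrations for 24 h, then collected and PBS-washed. Mitochondrial depolarization was detected by 10 μM DiOC6 staining and flow cytometry. Cells with reduced DiOC6 staining were gated as apoptotic.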

SUP-T1 [5] = assay: Induction of apoptosis in human SupT1 cells after 24 hrs using DiOC6 staining by FACS; type: functional, cell-based; in short: as §3
SUP-T1 [6] = assay: Induction of early apoptosis in human SupT1 cells at 50 uM after 24 hrs using annexin V-FITC staining by FACS; type: functional; in short: as §1
SUP-T1 [7] = assay: Induction of apoptosis in human SupT1 cells at 50 uM after 24 hrs using DiOC6 staining by FACS; type: functional; in short: as §3

Row | Compound | IC50 (MCF7) [µM] | Activity (SUP-T1 [2]) | IC50 (MDA-MB-231) [µM] | IC50 (SK-BR-3) [µM] | IC50 (SUP-T1 [3]; Homo sapiens, SUP-T1, 24 h) [µM] | IC50 (NHDF) [µM] | Activity (SUP-T1 [5]) | further results
1 | CCCCCCCCCCC(=O)N[C@@H](CO)[C@H](O)/C=C/CC(CC(C)C)CC(C)C | 16.3 | Dose-dependent effect | 22.4 | 10.2 | 15.5 | 45.4 | Dose-dependent effect | Activity (SUP-T1 [1]): 66.16%; Activity (SUP-T1 [4]): 75.15%
2 | CCCCCCCCCCCCC/C=C/[C@@H](O)[C@H](CO)NC(C)=O (stereo in doubt; 1) | 45.4 | Dose-dependent effect | 35.4 | 49.2 | – | 66.5 | Dose-dependent effect | Activity (SUP-T1 [6]): 42.33%; IC50 (SUP-T1 [3]; sup-t1): 41.4 µM; Activity (SUP-T1 [7]): 56.14%
3 | CCCCCCCCCC/C=C/[C@@H](O)[C@H](CO)NC(=O)CC(CC(C)C)CC(C)C | – | – | – | – | 29.1 | – | – | –
4 | CCCCCCCCCCCCC/C=C/[C@@H](O)[C@H](CO)NC(=O)CCCCC | – | – | – | – | 48 | – | – | –
5 | CCCCCCCCCCCC[C@@H](O)[C@H](CO)NC(=O)CC(CC(C)C)CC(C)C | – | – | – | – | 76.3 | – | – | –
6 | CCCCCC(=O)N[C@@H](CO)[C@H](O)/C=C/CC(CC(C)C)CC(C)C | – | – | – | – | 52.9 | – | – | –
